In PubChem BioAssay:
Activity calls are given as the source filed them.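 How the source made its calls, unless noted: active means viability at or below 30% in both replicate assays; inconclusive means viability at or below 30% in just one of the two assays; inactive means the rest.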

How the values were obtained:
[1] = reducers of endogenous Her2 protein level, primary screen, SKBR3 breast tumor cells, AlphaScreen, ATP viability (AID 461;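 active means Her2 level under about 52% in both replicate screens, with viability over 70% of control, limit read from the data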;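 on Her2 level: lower value means less Her2 protein in the cells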;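 on viability: percent of carrier control wells set as 100% viability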); conditions: 18-24 h, measured here: SKBR3 viability, ATP luminescence, at 10 µM
[2] = target: Receptor tyrosine-protein kinase erbB-2 (Homo sapiens) (UniProt P04626); experiment: as above; conditions: 18-24 h, at 10 µM, stronger effect = lower value
Sequence of Receptor tyrosine-protein kinase erbB-2 (Homo sapiens) (P04626 whole entry, looked up): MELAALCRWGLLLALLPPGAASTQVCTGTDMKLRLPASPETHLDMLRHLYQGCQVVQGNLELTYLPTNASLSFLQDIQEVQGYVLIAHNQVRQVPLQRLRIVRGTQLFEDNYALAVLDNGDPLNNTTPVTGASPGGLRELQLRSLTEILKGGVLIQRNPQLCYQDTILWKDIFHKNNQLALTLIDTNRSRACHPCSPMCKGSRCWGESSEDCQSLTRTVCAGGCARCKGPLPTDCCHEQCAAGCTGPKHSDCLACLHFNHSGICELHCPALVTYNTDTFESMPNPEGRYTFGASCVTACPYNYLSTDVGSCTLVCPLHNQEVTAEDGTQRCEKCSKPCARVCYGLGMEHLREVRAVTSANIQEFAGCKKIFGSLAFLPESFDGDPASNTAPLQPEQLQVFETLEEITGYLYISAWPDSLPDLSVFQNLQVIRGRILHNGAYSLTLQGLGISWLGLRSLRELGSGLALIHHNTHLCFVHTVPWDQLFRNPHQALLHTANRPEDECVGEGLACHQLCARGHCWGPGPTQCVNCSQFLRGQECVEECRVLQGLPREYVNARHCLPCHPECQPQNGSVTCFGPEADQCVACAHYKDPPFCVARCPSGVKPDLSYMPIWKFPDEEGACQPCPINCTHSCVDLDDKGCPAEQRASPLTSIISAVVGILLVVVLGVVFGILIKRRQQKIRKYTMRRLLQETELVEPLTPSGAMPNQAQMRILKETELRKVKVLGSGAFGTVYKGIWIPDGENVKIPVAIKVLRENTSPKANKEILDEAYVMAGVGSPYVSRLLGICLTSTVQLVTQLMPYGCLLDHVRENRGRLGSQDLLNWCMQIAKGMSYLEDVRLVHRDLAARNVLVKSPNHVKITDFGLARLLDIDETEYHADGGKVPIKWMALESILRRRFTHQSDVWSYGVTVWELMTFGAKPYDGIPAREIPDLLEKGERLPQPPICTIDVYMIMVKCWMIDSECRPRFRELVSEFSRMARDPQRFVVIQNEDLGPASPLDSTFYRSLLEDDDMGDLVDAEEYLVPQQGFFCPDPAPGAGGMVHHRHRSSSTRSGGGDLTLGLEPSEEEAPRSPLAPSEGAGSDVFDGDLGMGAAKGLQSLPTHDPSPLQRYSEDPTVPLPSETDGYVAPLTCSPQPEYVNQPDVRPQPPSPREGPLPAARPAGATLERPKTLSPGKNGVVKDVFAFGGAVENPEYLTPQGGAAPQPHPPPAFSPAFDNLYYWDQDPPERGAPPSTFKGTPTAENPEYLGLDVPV

[3] = SK-BR-3 cell growth inhibitors, pilot screen, 24 h, human (AID 572;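 active means viability at or below 10% of carrier control in both of two separate runs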;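 further: compound exposure lasted between 18 and 24 h rather than exactly 24 h; 100% = carrier-treated control wells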); conditions: SK-BR-3 viability, CellTiter-Glo luminescence, at 10 µM, stronger effect = lower value
[4] = HUVEC growth inhibition – cell-based, human, primary screen (AID 575); conditions: HUVEC proliferation, CellTiter-Glo luminescence, 72 h; at 10 µM; stronger effect = lower value;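 further: 100% = median of untreated cell wells with 0.1% DMSO on each plate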
Procedure, shortened: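 Test system: primary human umbilical vein endothelial cells. Quantity: 1250 cells/well. Compound: single 10 µM dose, 0.1% DMSO, from 5x medium stock. Timing: 72 h treatment at 37 °C. Detection: ATP-based CellTiter-Glo luminescent read. Benchmarks: vehicle and MePR control wells. Format: 384-well plates coated with collagen.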

[5] = growth inhibitors of H69AR lung tumor, primary screen, human, duplicate replicates (AID 580;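 active means viability at or under a set limit in both replicates, limit being median viability minus 3 SD, cut at about 48% in these data, passing the limit was not always enough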;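 further: 100% = mean luminescence of untreated wells and 0% = no signal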); conditions: H69AR lung tumor cells viability, ATP luminescence, 72 h; at 10 µM; stronger effect = lower value
[6] = reversal of MRP1-mediated doxorubicin resistance, pilot screen, H69AR cells, doxorubicin co-treatment (AID 601;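 active means viability loss from added drug above about 55%, and viability with drug at most 40%, in both replicates, limit read from the data, passing the limit was not always enough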); conditions: CellTiter-Glo, 72 h, at 10 µM; for differential viability (reversal): stronger effect = higher value
[7] = 384-well plate pilot, post-Golgi transport modulator project, inhibition of yeast transport mutant growth (AID 636; in the data active means inhibition above about 31%); conditions: absorbance 615 nm, about 18 h, stronger effect = higher value
[8] = growth suppression of yeast trafficking mutant, preliminary HTS, modulators of trafficking downstream of Golgi apparatus project, 1536-format plate, OD 615 nm (AID 637; in the data active means inhibition above about 30%); conditions: yeast transport mutant growth, absorbance 615 nm, 18 h; stronger effect = higher value
[9] = H69AR cells + 2 uM doxorubicin, measured here: viability with 2 uM doxorubicin, stronger effect = lower value
[10] = H69AR cells, compound alone cytotoxicity

Row | SMILES | viability [1] [%] | Her2 level [2] | viability [3] | viability [4] | viability [5] | differential viability (reversal) ([6]; H69AR cells + 2 uM doxorubicin) | viability [6, 9] [%] | viability [6, 10] [%] | inhibition [7] | inhibition [8]
1 | CCn1c(C)cc(=S)c2ccccc21 | 114 | 99.5% (inactive) | 114% (inactive) | 98.6% (inactive) | 91.2% (inactive) | 3.92% (inactive) | 87.3 | 91.2 | 1.22% (inactive) | -3.65% (inactive)
2 | O=C(O)C1CCCN1C(=O)Nc1ccc(F)cc1 (stereo not given) | 87 | 90.5% (inactive) | 87% (inactive) | 106% (inactive) | 93.6% (inactive) | 10.5% (inactive) | 83.1 | 93.6 | -4.73% (inactive) | -8.5% (inactive)
3 | CCCCC(=O)NCCc1cc2ccc(OC)cc2[nH]c1=O | 91.5 | 85.5% (inactive) | 91.5% (inactive) | 102% (inactive) | 103% (inactive) | 7.54% (inactive) | 95.4 | 103 | -7.95% (inactive) | -3.33% (inactive)
4 | O=C(c1ccc(S(=O)(=O)N2CCOCC2)cc1)N(c1ccc(F)cc1)C1C=CS(=O)(=O)C1 (stereo not given) | 97.5 | 109% (inactive) | 97.5% (inactive) | 75.1% (inactive) | 97% (inactive) | 4.64% (inactive) | 92.4 | 97 | -1.92% (inactive) | -9% (inactive)
5 | COc1ccccc1C(=O)N1CCN=C1SCc1cccnc1 | 102 | 103% (inactive) | 102% (inactive) | 97.5% (inactive) | 96.8% (inactive) | 11.6% (inactive) | 85.3 | 96.8 | -3.65% (inactive) | -2.06% (inactive)
6 | O=C(Nc1cccc(F)c1)c1ccc2c(c1)OCO2 | 97.5 | 106% (inactive) | 97.5% (inactive) | 103% (inactive) | 97.1% (inactive) | 13.4% (inactive) | 83.7 | 97.1 | -2.63% (inactive) | -3.44% (inactive)
7 | COc1ccccc1-n1c(SCC(N)=O)nnc1-c1ccccc1 | 126 | 97% (inactive) | 126% (inactive) | 88.7% (inactive) | 87.7% (inactive) | -0.18% (inactive) | 87.8 | 87.7 | -7.11% (inactive) | 1.9% (inactive)
8 | CCOC(=O)N1CCN(C(=O)c2cccn3c(=O)c4sccc4nc23)CC1 | 89.5 | 93.5% (inactive) | 89.5% (inactive) | 106% (inactive) | 90.8% (inactive) | -12.8% (inactive) | 104 | 90.8 | 3.6% (inactive) | -0.33% (inactive)
9 | COc1ccccc1CNC(=O)N[C@@H](Cc1ccccc1)C(=O)O | 102 | 80% (inactive) | 102% (inactive) | 114% (inactive) | 93.2% (inactive) | 12.2% (inactive) | 81 | 93.2 | -5.81% (inactive) | 10.5% (inactive)
10 | COc1ccccc1CN1C(=O)CCC1(C)C(=O)NC1CCCCCC1 (stereo not given) | 83 | 99% (inactive) | 83% (inactive) | 101% (inactive) | 98.1% (inactive) | 2.86% (inactive) | 95.2 | 98.1 | -2.13% (inactive) | 2.62% (inactive)
11 | Cc1ccc(-c2nnn(CC(=O)N(CC3CCCO3)C(C(=O)NC(C)(C)C)c3ccc(F)cc3)n2)o1 (stereo not given) | 106 | 96% (inactive) | 106% (inactive) | 100% (inactive) | 101% (inactive) | 3.52% (inactive) | 97.4 | 101 | -1.07% (inactive) | -4.03% (inactive)
12 | Cc1ccc(S(=O)(=O)N2CCCC2C(=O)n2nc(C)cc2C)cc1 (stereo not given) | 114 | 90% (inactive) | 114% (inactive) | 90.1% (inactive) | 83.5% (inactive) | 2.58% (inactive) | 80.9 | 83.5 | -7.97% (inactive) | 3.67% (inactive)
13 | COC(=O)c1c(O)ccc(Oc2ccccc2)c1C(=O)OC | 104 | 119% (inactive) | 104% (inactive) | 95.9% (inactive) | 85.3% (inactive) | -1.09% (inactive) | 86.4 | 85.3 | -4.49% (inactive) | -4.67% (inactive)
14 | COc1cc(OC)cc(-c2nc3cc(C)ccc3o2)c1 | 95.5 | 70.5% (inactive) | 95.5% (inactive) | 62.8% (inactive) | 73% (inactive) | -2.79% (inactive) | 75.8 | 73 | -3.16% (inactive) | -4.52% (inactive)
15 | Cc1sc(NC(=O)CSc2nnc(COc3ccccc3)n2C)c(C#N)c1C | 83 | 75.5% (inactive) | 83% (inactive) | 72.2% (inactive) | 70.3% (inactive) | -3.05% (inactive) | 73.3 | 70.3 | -1.3% (inactive) | -7.3% (inactive)
16 | COc1cccc(CNC(=O)C2CCN(C(=O)N(C)C)CC2)c1 | 97.5 | 118% (inactive) | 97.5% (inactive) | 90% (inactive) | 92.2% (inactive) | 0.06% (inactive) | 92.2 | 92.2 | -0.64% (inactive) | 11.8% (inactive)
